Screening results deposited in PubChem by Broad Institute.
In the library only some 1.9% were active in any assay of this set; here they are far more common.
HIV Env fusion = inhibitors of HIV Env-mediated cell fusion; HeLa-JRFL Env/CEM21 cell fusion, luciferase; inhibition, % at 12.3 µM; 360,000 tested, 1.1% active; AID 651610;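 active = mean replicate inhibition score of at least 50 and every replicate individually at or above 50; inconclusive = only one of the two criteria met; inactive = mean below 50 and not all replicates reaching 50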
Rtt109 HAT inh = blocks Candida albicans Rtt109/Vps75 acetyltransferase activity | Q5AAJ8 | purified Rtt109/Vps75, ThioGlo CoA-SH fluorescence, 4 h | inhibition, % at 34.9 µM | 330,000 tested, 0.16% active;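 active = inhibition of at least 50% in every replicate; inconclusive = best replicate reaches 50% inhibition but some replicates fall short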
SR-BI uptake up = activators of SR-BI mediated HDL lipid uptake. CHO ldlA[mSR-BI] cells, DiI-HDL uptake fluorescence, 3 h; 100 = double the neutral-control signal. activation, % at 12.5 µM. 320,000 tested, 0.096% active. AID 504775;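 active = mean replicate activation of at least 60% and every replicate at or above 60%; inconclusive = mean or all-replicate condition met, but not both; inactive = mean below 60% and not all replicates reaching 60%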
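Assay system: LDL receptor-deficient CHO ldlA cells overexpressing murine SR-BI / Medium: BSA-supplemented, HEPES-buffered Ham's F12, pH 7.4 / Probe or stimulus: DiI-labelled HDL at 10 µg/mL final / Timing: compound with DiI-HDL co-incubation, 3 h at 37 °C / Technique: bottom-read cell fluorescence after medium removal, ex 550/em 595 nm / Measure: HDL uptake via cellular fluorescence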
PglD DTNB = blocks C. jejuni PglD acetyltransferase activity; purified PglD enzyme, DTNB colorimetric CoA detection; inhibition, % at 12.5 µM; 360,000 tested, 0.098% active; AID 602405; in the data active = inhibition above about 16%, passing the limit was not always enough; inconclusive = no clear call, values can overlap the other calls
Glyco luc inh = blocks N-linked glycosylation in D54 reporter cells. D54 ERlucT glycosylation luciferase reporter, 24 h; percent of 100 nM tunicamycin response. 360,000 tested, 0.23% active. AID 588692. reporter increase, % at 12.5 µM;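 active = mean luciferase reporter signal, scaled so untreated is 0 and the glycosylation-blocking control 100, at or above a set limit in every replicate; inconclusive = mean reaches the limit but not every replicate does; inactive = mean below the limit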;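 note: luciferase carries N-glycosylation sites so blocking glycosylation raises the light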
SR-BI DiI inh = mouse SR-BI HDL lipid transfer inhibition; Q61009; ldlA[mSR-BI] CHO cells, DiI-HDL uptake fluorescence, 3 h; inhibition, % at 12.5 µM; 320,000 tested, 0.96% active; AID 488896;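 active = mean replicate inhibition of at least 70% and a set share of replicates each scoring 70 or more; inconclusive = meets just one of the two criteria; inactive = fails both criteria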
Target sequence (Q61009 whole entry, looked up): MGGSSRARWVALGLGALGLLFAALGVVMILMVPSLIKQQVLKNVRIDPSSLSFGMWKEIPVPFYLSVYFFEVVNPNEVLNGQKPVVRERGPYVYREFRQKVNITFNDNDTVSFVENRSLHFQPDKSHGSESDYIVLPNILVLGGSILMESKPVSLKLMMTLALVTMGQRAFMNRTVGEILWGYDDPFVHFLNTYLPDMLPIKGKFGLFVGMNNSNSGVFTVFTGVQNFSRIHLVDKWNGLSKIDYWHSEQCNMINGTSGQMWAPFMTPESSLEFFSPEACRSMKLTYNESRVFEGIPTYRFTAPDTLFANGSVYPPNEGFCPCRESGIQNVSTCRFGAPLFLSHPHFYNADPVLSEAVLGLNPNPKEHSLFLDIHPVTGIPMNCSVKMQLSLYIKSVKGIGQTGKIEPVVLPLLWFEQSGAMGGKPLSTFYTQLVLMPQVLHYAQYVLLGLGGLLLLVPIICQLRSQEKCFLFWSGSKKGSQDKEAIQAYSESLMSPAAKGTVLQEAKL
Hits are given with their value; - = inactive; ? = inconclusive; . = no result given; ! = repeats disagree; [ ] = remark or other dose.

SMILES | HIV Env fusion | Rtt109 HAT inh | SR-BI uptake up | PglD DTNB | Glyco luc inh | SR-BI DiI inh
C[C@H](CO)N1C[C@H](C)[C@@H](CN(C)Cc2ccc(F)cc2)Oc2ncc(-c3ccncc3)cc2C1=O | - | . | . | - | . | .
CO[C@H]1CC[C@@H]2CCN(C)C(=O)[C@H](C)[C@@H](OC)CN(C)C(=O)c3cc(C#N)ccc3OC[C@H]1O2 | - | . | . | - | . | .
C[C@H](CO)N1C[C@H](C)[C@@H](CN(C)C(=O)CCCN(C)C)OCCCC[C@H](C)Oc2ccc(NS(=O)(=O)c3ccccc3)cc2C1=O | - | . | . | - | . | .
C[C@H](CO)N1C[C@H](C)[C@@H](CN(C)S(C)(=O)=O)Oc2ccc(NS(=O)(=O)c3ccc(Cl)cc3)cc2C1=O | - | . | . | . | . | .
C[C@@H]1CN([C@H](C)CO)C(=O)c2cc(NC(=O)Nc3ccc(F)cc3)ccc2O[C@@H](C)CCCCO[C@H]1CN(C)Cc1ccc(C(F)(F)F)cc1 | 67.9[16.7 µM] | . | . | - | . | .
O=C(NN=Cc1ccccc1O)c1cccc([N+](=O)[O-])c1 | - | - | - | - | - | 128.6
CCOC(=O)/C=C/[C@H]1CCc2cccc(Cl)c2O1 | - | - | - | - | - | -
COc1ccc(CN2CCN(C(=O)c3ccc(S(=O)(=O)N4CCCCCC4)cc3)CC2)cc1F | - | - | - | - | - | -
CCNC(=O)C[C@@H]1CC[C@@H]2[C@H](COc3ccc(NC(=O)c4ccc(F)c(F)c4)cc3C(=O)N2C)O1 | . | . | . | - | . | .
COc1ccc(-c2nc(NC(=O)C3CCN(c4nc5ccccc5o4)CC3)sc2C)cc1 | 67 | - | - | - | - | -
C[C@@H]1CCCCO[C@H](CN(C)Cc2ccc(C(F)(F)F)cc2)[C@H](C)CN([C@H](C)CO)C(=O)c2cc(NC(=O)Cc3ccccc3)ccc2O1 | 57[16.7 µM] | . | . | - | . | .
Cc1ccc(C)c(N=Nc2nc3ccccc3n2C)c1 | . | . | - | - | - | -
COc1cc2c(cc1OC)C(c1c(Cl)cccc1Cl)=NCC2 | 60 | . | . | . | - | .
CCCCN1CC(=O)N2[C@H]3c4ccccc4OC[C@@H]3[C@H](c3ccccc3)[C@]2(C)C1=O | 82.9 | - | - | - | - | -
Cc1ccc2c(c1)[C@H]1[C@H](CO2)[C@H](c2ccccc2)[C@]2(C)C(=O)Nc3ccc(Cl)cc3C(=O)N12 | - | - | - | - | - | -
COc1ccc(C(=O)NC(=S)NNC(=O)c2ccccc2C)cc1 | - | - | - | - | - | -
C/C(=N/NC(=O)c1ccoc1C)c1ccc(N2CCOCC2)cc1 | . | - | - | . | - | -
COc1ccc(-c2nc(NC(=O)Cn3c(=O)oc4ccccc43)sc2C)cc1 | - | - | - | - | - | -
COc1ccc(NC(=O)Nc2ccc3c(c2)[C@@H]2C[C@@H](CC(=O)NCC4CC4)O[C@H](CO)[C@@H]2O3)cc1 | - | . | . | - | . | .
Cc1ccc(-n2nc(C)c(NC(=O)CCl)c2C)cc1C | - | - | - | - | 48 | -
COc1cc(NC(=O)c2ccccc2)c(OC)cc1NC(=O)CN1C(=O)NC2(CCCCC2)C1=O | - | - | - | - | - | 77
COC(=O)c1sc2nc3c(cc2c1N)COC(C)(C)C3 | . | . | 170 | - | - | -
CCOCCn1c(=NC(=O)/C=C/c2ccccc2Cl)sc2cc(NC(C)=O)ccc21 | - | - | - | . | - | 71
Cc1cccc(S(=O)(=O)N2C[C@H](O)COC[C@@H]3O[C@@H](CC(=O)NCCCN4CCOCC4)CC[C@H]32)c1 | . | . | . | - | . | .
C[C@H]1CN([C@@H](C)CO)C(=O)c2cc(NC(=O)CCCN(C)C)ccc2O[C@@H]1CN(C)Cc1ccncc1 | - | . | . | - | . | .
SMILES | HIV Env fusion | Rtt109 HAT inh | SR-BI uptake up | PglD DTNB | Glyco luc inh | SR-BI DiI inh
Cc1ccc(S(=O)(=O)N2CCCCC2)cc1C(=O)NCCC1=CCCCC1 | 73 | . | - | . | - | -
CCCNC(=O)N(C)C[C@H]1Oc2cc(-c3ccccc3F)ccc2S(=O)(=O)N([C@H](C)CO)C[C@H]1C | - | . | . | - | . | .
CN(C)c1ccc(NC(=O)CSc2nc(N)c(C(=O)Nc3ccc(N(C)C)cc3)s2)cc1 | 41.0 | - | - | - | - | -
COc1cc(/C=N/Nc2ccccc2[N+](=O)[O-])cc(OC)c1O | - | - | - | - | - | 78.5
C[C@H](CO)N1C[C@H](C)[C@@H](CN(C)S(=O)(=O)c2ccc(Cl)cc2)OCCCC[C@H](C)Oc2ccc(NS(=O)(=O)c3cccs3)cc2C1=O | - | . | . | - | . | .
O=C(NCC[C@@H]1CC[C@H](NC(=O)c2cnccn2)[C@H](CO)O1)Nc1ccc(F)cc1 | - | . | . | - | . | .
C[C@@]12C(=O)N(CC3CCCO3)CC(=O)N1[C@@H]1c3ccccc3OC[C@@H]1[C@@H]2c1ccccc1 (some centres undefined) | . | - | - | - | - | -
O=c1[nH]c2c(c(=O)[nH]1)CCCCCC2 | - | - | - | - | - | -
Cc1ccc(N2C(=O)N3[C@H](c4cccc(C)c4)[C@@H]4C(=O)N(Cc5ccccc5)C(=O)[C@@H]4[C@]3(C)C2=O)cc1 | 81 | - | - | - | - | -
C[C@H]1CN([C@@H](C)CO)C(=O)c2cc(-c3cncnc3)cnc2O[C@H]1CN(C)C(=O)c1cccc(F)c1 | - | . | . | - | . | .
CO[C@H]1CN(C)C(=O)c2cc(NC(=O)C3CC3)ccc2OC[C@@H](C)N(C(=O)CN2CCOCC2)C[C@H]1C | - | . | . | - | . | .
Cc1cc(OCC(O)CNC(C)c2ccccc2)ccc1C(C)C (centres undefined) | 82.4 | - | - | - | - | -
COC(=O)COc1cc(Br)c(/C=C2/SC(=O)N(CC(=O)N3CCCC3)C2=O)cc1OC | - | - | - | . | - | 82
CCOc1ccccc1-c1nc(-c2ccc(NC(=O)Cc3ccc(OC)cc3)cc2)no1 | . | - | - | - | - | 98.9
Cc1ccc(NC2=C(N3CCCCC3)C(=O)c3ccccc3C2=O)cc1 | . | - | - | . | - | 73
Cc1ccc(C(=O)O/N=C(\N)c2ccccn2)cc1 | 62 | - | - | - | - | -
S=C(NCCSCc1ccc(Cl)cc1Cl)Nc1ccccc1 | - | - | - | - | - | -
Cc1noc(C)c1S(=O)(=O)N(C)C[C@H]1OCc2ccccc2-c2c(n(C)c3ccccc23)C(=O)N([C@H](C)CO)C[C@@H]1C | - | . | . | - | . | .
CC1=Nc2ccc(C)cc2/C1=C/c1c(N)n2oc(C)cc2nc1=O | - | - | - | - | - | 93!
O=C(c1ccccc1F)N1N=C(C(F)(F)F)CC1(O)c1ccccc1 (centres undefined) | - | . | . | - | - | .
CCOc1ccc(NC(=O)CN(C)C(=O)c2ccncc2)cc1OCC | . | - | - | - | - | -
COC(=O)c1cccc(-c2ccc(C(c3c(C)[nH][nH]c3=O)c3c(C)[nH][nH]c3=O)o2)c1 | - | - | - | - | ? | -
